Screens: PubChem BioAssay, several laboratories
Compounds with a hit are over-represented: about 1.5% of the library has one in this group of screens.
Hck-Nef inh: inhibitors of Nef-activated human Hck kinase, primary screen, biochemical, Z-Lyte FRET, 384-well, Hck-YEEI; hit rate 0.68% among 220,000; Tyrosine-protein kinase HCK (Homo sapiens), P08631; Recombinant Hck-YEEI plus Nef, Z-Lyte FRET kinase assay; AID 463187, 2010; inhibition, % at 20 µM;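 active = Hck-Nef kinase inhibition above about 50%, limit read from the data; inactive = inhibition below that limit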
CaV13 FRET inh: Primary screen for inhibitors of IQ motif and Ca2+-dependent inactivation inhibitor domain binding in CACNA1D, Förster resonance energy transfer in living cells, …. HEK cells, CFP/YFP FRET ICDI-IQ, plate reader, 10 min; percent FRET-ratio fall versus neutral wells. inhibition, % at 12.3 µM. hit rate 0.098% among 340,000. AID 743397;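 active = mean replicate inhibition of at least 30% and at least 1% of replicates passing that level; inconclusive = only one of the two criteria is met; inactive = neither criterion is met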
RanGTP-Imp inh: inhibitors of RanGTP-importin-beta interaction, primary screen, biochemical, FRET, CFP-Ran, YFP-importin-beta, homogeneous; inhibition, % (concentration not given with the values); AID 2216, 2009; Ran GTPase (GTP-bound) - importin-beta complex; hit rate 1.1% among 300,000; cell-free CFP-Ran/YFP-importin-beta FRET ratio;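 active = more than half of the replicate wells show a fall in the fluorescence ratio signal beyond about 16%, limit read from the data, passing the limit was not always enough; inconclusive = exactly half of the replicate wells pass the set limit; inactive = fewer than half of replicates pass the limit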
Runt-SMMHC FRET: inhibitors of RUNX1 Runt–CBFb-SMMHC binding, primary screen, biochemical, FRET, Cerulean-Runt, Venus-CBFb-SMMHC, uHTS; Runt-related transcription factor 1 (Homo sapiens) + Core-binding factor subunit beta …; Cerulean-Runt/Venus-CBFb-SMMHC FRET ratio 530/480, 1 h; inhibition, % at 20 µM; hit rate 0.74% among 220,000;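 active = mean inhibition across duplicate retests at 20 µM reaching about 50%, limit read from the data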;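 note: inhibitors lower the FRET ratio by blocking Runt binding to CBFb-SMMHC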
Target sequence (Q01196 whole entry, looked up): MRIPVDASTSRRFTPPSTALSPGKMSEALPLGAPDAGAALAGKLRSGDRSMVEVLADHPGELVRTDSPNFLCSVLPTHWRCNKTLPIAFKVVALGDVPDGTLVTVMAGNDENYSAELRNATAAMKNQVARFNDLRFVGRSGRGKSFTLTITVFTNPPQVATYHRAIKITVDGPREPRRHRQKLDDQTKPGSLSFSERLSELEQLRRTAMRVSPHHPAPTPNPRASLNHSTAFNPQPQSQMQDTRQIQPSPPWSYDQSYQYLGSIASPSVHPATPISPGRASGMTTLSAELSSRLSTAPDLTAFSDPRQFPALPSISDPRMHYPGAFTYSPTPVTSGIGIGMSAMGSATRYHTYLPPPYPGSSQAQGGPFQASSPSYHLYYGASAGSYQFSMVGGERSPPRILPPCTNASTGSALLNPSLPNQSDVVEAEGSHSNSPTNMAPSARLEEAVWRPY
Target sequence (Q13951 whole entry, looked up): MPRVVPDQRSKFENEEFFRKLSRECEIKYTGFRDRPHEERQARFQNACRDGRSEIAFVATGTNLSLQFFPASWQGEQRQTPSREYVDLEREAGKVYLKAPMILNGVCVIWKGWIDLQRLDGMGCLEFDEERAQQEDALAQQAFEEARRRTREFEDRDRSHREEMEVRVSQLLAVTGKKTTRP
Runt-CBFb FRET: inhibitors of RUNX1 Runt–CBFb binding, primary screen, biochemical, FRET, Cerulean-Runt, Venus-CBFb, uHTS; Runt-related transcription factor 1 (Homo sapiens) + Core-binding factor subunit beta …; Cerulean-Runt/Venus-CBFb FRET ratio 530/480, 1 h; inhibition, % at 20 µM; hit rate 0.46% among 220,000;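 active = inhibition over about 50% at 20 µM in the single-dose screen, limit read from the data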
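Schedule: protein complex preformed 1 h, compound exposure 1 h, room temperature, dark; test system: Cerulean-labeled Runt domain protein; amount: 100 nM per protein; buffer or medium: Tris 50 mM pH 7.5, KCl, K2SO4, 0.01% BSA; read-out: loss of energy transfer signal; detection: FRET fluorescence; controls: 5 µM unlabeled CBFb as full-inhibition high control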
YIC FRET counter: YIC intramolecular FRET probe signal interference, dose response, counter-screen for RanGTP-importin-beta inhibitor project, biochemical, fluorescence FRET | IC50, µM | hit rate 40% among 1,000 | shares compounds with RanGTP-Imp inh | Purified YIC probe, intramolecular FRET ratio YFP/CFP;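 active = fitted half-maximal inhibitory concentration no more than tenfold above the top dose tested; inconclusive = flat fit with 30 to 70% activity, or poor fit; inactive = half-maximal concentration beyond tenfold above the top dose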
Numbers stand for hits; - = inactive; ? = inconclusive; . = no result given.

SMILES	Hck-Nef inh	CaV13 FRET inh	RanGTP-Imp inh	Runt-SMMHC FRET	Runt-CBFb FRET	YIC FRET counter
O=C(NNc1c2ccccc2nc2ccccc12)c1ccc(O)cc1O	-	-	38	-	-	-
CCOC(=O)C1CCCN(C(=O)CCc2nnc(-c3ccc(C(C)=O)s3)o2)C1 (centres undefined)	.	-	-	.	.	.
CCOC(=O)c1ccc(N2C(=O)c3n[nH]c(C)c3C2c2cccnc2)cc1 (centres undefined)	-	.	-	-	-	.
Cc1ccc(N2CC(=O)N(NC(=O)c3sc4nc(C)cc(C)c4c3N)CC2=O)cc1	-	-	20	-	-	-
CC(C)CN1C=C2C(=O)C(C)(OC(=O)C3CCCC3)C(=O)C=C2C=C1c1ccsc1 (centres undefined)	-	-	-	-	-	.
COc1ccc(CCN2C(=O)C3C(C2=O)C2C=CC3C23CC3)cc1OC (centres undefined)	-	-	-	-	-	.
CCOC(=O)CC1COc2ccccc2N1C(=O)c1cccc([N+](=O)[O-])c1 (centres undefined)	.	-	-	.	.	.
COc1ccccc1CNC(=O)Cn1ccsc1=N	.	.	20	.	.	-
c1ccc(-n2nnnc2-c2cnc(-c3cccnc3)nc2-c2cccs2)cc1	-	-	17	-	-	-
CC(C)NC(=O)/C(C#N)=C/c1ccc(N(C)C)o1	-	-	40.8	-	-	6.38
Cc1ccccc1NC(=O)C1c2cccc[n+]2CC(=O)N1Cc1ccc2c(c1)OCO2 (centres undefined)	-	-	-	-	-	.
Cc1cc2c(c(=O)n1C1CC1)C(c1cccc(Cl)c1)C(C#N)=C(N)O2 (centres undefined)	-	-	19.9	-	-	-
CCc1ccc(C(=O)C(C)OC(=O)c2cccc(S(=O)(=O)N3CCOCC3)c2)cc1 (centres undefined)	.	-	-	.	.	.
C=CCN1C=CC(=CC=C(C#N)C#N)C=C1	-	-	21	-	-	17
CC(C)OCCCNC(=O)CCSc1ccc(Cl)cc1	-	-	27	-	-	-
O=C(CCCO)NNc1c2ccccc2nc2ccccc12	-	-	25	-	-	-
O=C(CSCC(=O)NC1CC1)Nc1ccccc1	-	.	40	-	-	-
O=C(COC(=O)c1cccnc1Nc1ccccc1F)NCCN1C(=O)CSC1=O	-	-	27.4	-	-	-
OCC1(Cc2cccc(Cl)c2)CCCN(Cc2ccc3cc(F)ccc3n2)C1 (centres undefined)	-	-	24.3	-	-	-
Cn1c(C(=O)NCC2CCCO2)cc2c(=O)n(C)c3ccccc3c21 (centres undefined)	-	-	-	-	-	.
N#C/C(=C\c1ccc(N2CCOCC2)o1)C(=O)NC1CCCCC1	-	-	31	-	-	3.9
Cc1c(NC2=CC(=O)CCC2)c(=O)n(-c2ccccc2)n1C	-	-	18	-	-	-
CC(CN1C(C)CCCC1C)OC(=O)c1ccccc1F (centres undefined)	.	-	-	.	.	.
COc1ccc(-c2cc(C(F)(F)F)n3nc(N)nc3n2)cc1	-	-	27	59	-	21
COc1ccc(NC(=S)NNC(=S)Nc2cccc(C(F)(F)F)c2)cc1	-	-	-	-	-	.
SMILES	Hck-Nef inh	CaV13 FRET inh	RanGTP-Imp inh	Runt-SMMHC FRET	Runt-CBFb FRET	YIC FRET counter
O=C1C=C(Nc2ccc(Cl)cc2Cl)CC(c2ccco2)C1 (centres undefined)	-	-	24	-	-	-
N#Cc1c(N)nc2c(c1-c1ccc(F)cc1)CCC2	-	-	20.9	-	-	9.91
CCOC(=O)C1=C(COC(=O)CCOc2ccccc2C)NC(=O)NC1C (centres undefined)	.	-	?	.	.	.
CCOCCCN1C(=O)C(=O)N(CC(=O)N2c3ccccc3NC(=O)CC2C)C1=O (centres undefined)	.	-	.	.	.	.
COC(=O)/C(C#N)=C/c1c(N2CCCCCC2)nc2ccccn2c1=O	.	-	-	.	.	.
Cc1cc(OCC(=O)OCC(=O)N(C)Cc2ccccc2C)ccc1Cl	.	-	.	.	.	.
CC1CCC(NC(=O)CC(NC(N)=O)c2ccccc2Cl)CC1 (centres undefined)	.	-	-	.	.	.
COc1ccc(C(=O)NCCSc2ccccc2)cc1OC	-	-	-	-	-	.
CCCCCn1c(SCC(=O)c2ccccc2)nc2cc(C(=O)NCC3CCCO3)ccc2c1=O (centres undefined)	.	-	.	.	.	.
N#Cc1c(N)[nH]c(=S)c(C#N)c1-c1ccccc1	-	-	31	-	-	-
CC(C)N1CCN(Cc2ccc(OC3CCCC3)cc2)CC1CCO (centres undefined)	.	-	-	.	.	.
CCN1CCN(Cc2c(O)ccc3c(C)cc(=O)oc23)CC1	.	-	-	.	.	.
COc1ccc(OC)c(S(=O)(=O)n2ccnc2C)c1	-	-	27	-	-	-
O=C(O)c1cccc(-c2ccc(/C=N/Nc3ccc([N+](=O)[O-])cc3)o2)c1	-	-	-	-	-	.
CCCn1cnc2cc(NCc3ccc(Br)cc3)ccc21	.	-	19.4	.	.	-
CCOc1ccccc1NC(=O)COC(=O)C(CC)c1ccccc1 (centres undefined)	-	-	.	-	-	.
O=[N+]([O-])c1ccc(S(=O)(=O)Nc2nnc(C3CCCCC3)s2)cc1	.	-	20	.	.	-
Cc1cc(C(=O)N/N=C/c2c(CO)cnc(C)c2O)c2ccccc2n1	.	-	-	.	.	.
COc1ccc(N2C(=O)c3ccccc3NC2c2cccnc2)cc1 (centres undefined)	-	-	16	-	-	-
O=C(COc1cc(F)ccc1[N+](=O)[O-])N1N=C(c2cccs2)CC1c1ccco1 (centres undefined)	.	-	.	.	.	.
C[C@H](O)c1[nH]c2cc(F)ccc2c1[C@H](C)O	.	-	17.5	.	.	-
CC1(C(=O)NS(=O)(=O)c2cccc(C#N)c2)CCN1C(=O)CCc1ccccc1 (centres undefined)	.	-	.	.	.	.
COC(=O)c1ccccc1SC(CC(=O)c1ccccc1)c1ccc(F)cc1 (centres undefined)	-	-	-	-	-	.
CC(=O)Nc1cc(C(=O)N(C)Cc2ccco2)ccc1Sc1ccc(Cl)cc1	-	-	17.5	-	-	-
C=CCNC(=O)c1cccc(OC2CCN(CC(C)(C)C)CC2)c1	.	-	18.5	.	.	-
C[C@@H]1CN([C@H](C)CO)C(=O)c2cccc(NC(=O)c3ccc(-c4nccs4)cc3)c2O[C@@H]1CN(C)CC1CC1	.	.	.	.	.	-
